The text below walks through data of ChEMBL document CHEMBL1141901, “1-Aryl-4,6-diamino-1,2-dihydrotriazine as antimalarial agent: a new synthetic route” (Bioorg Med Chem Lett, 2005).

In test [1] the test system is Plasmodium falciparum. As to the kind of experiment: Inhibitory concentration against Plasmodium falciparum.
Test in test [2]: as above
The subject of test [3] is Plasmodium falciparum. As to the kind of experiment: Inhibitory concentration sensitive Plasmodium falciparum FJB-D9. Type of test: functional. An outline of the steps: (§1)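 P. falciparum field isolates (collected from patients, 1990) grown in RPMI 1640 lacking p-aminobenzoic acid and folic acid, with 25 mM HEPES, bicarbonate and 10% human AB+ serum. Compounds tested over 0.0005–100 range, 30 h at 37 °C in candle jar. Schizonts (≥8 nuclei) per 200 asexual parasites counted microscopically in duplicate wells. Inhibition as (1 − Nt/Nc)×100. IC50/IC90 taken from these values.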

A short description of test [4]: Inhibitory concentration against cycloguanil sensitive Plasmodium falciparum FJB-D9. Type of test: functional. An outline of the steps: as §1

Regarding `NC1=NCN(c2ccc(F)c(Cl)c2)C(N)=N1`, the values for the IC90 in test [1] and in test [3] were 49.5 µM and 47.6 µM, respectively. For the same molecule, the IC50 in test [2] stood at 14.7 µM; in test [4], 17.3 µM.
Consider `NC1=NC(c2ccccc2)N(c2ccc(F)c(Cl)c2)C(N)=N1` (stereo unspecified), for which the IC50 was found to be 81.9 µM in test [2] and 87.6 µM in test [4].
Regarding `Cc1ccc(N2CN=C(N)N=C2N)cc1`, the IC50 in test [2] is 501 µM; in test [4] it was 584 µM.
Turning to `CCc1nc(N)nc(N)c1-c1ccc(Cl)cc1` [PYRIMETHAMINE], the 90% effect concentration (IC90) in test [1] stood at 0.028 µM; in test [3] it was 0.006 µM. Moreover, the IC50 in test [2] was 0.005 µM; in test [4], 0.0016 µM.
In the case of `NC1=NC(c2ccccc2)N(c2ccccn2)C(N)=N1` (stereo unspecified), the figures for the IC50 in test [2] and in test [4] were 52.9 µM and 81 µM, respectively.
As to `NC1=NCN(c2ccccn2)C(N)=N1`, the IC50 in test [2] is 629 µM; in test [4] it was 618 µM.
